Experimental data reported in ChEMBL document CHEMBL1137007, “Synthesis of 4-substituted pyrido[2,3-d]pyrimidin-4(1H)-one as analgesic and anti-inflammatory agents” (Bioorg Med Chem Lett, 2009).

How the values were obtained:
Mus musculus [1] = assay: Analgesic activity in Wister albino mice at 10 mg/kg, po after 1 hr by tail-flick test
Rattus norvegicus [2] = assay: Antiinflammatory activity in rat assessed as inhibition of carrageenan-induced paw oedema at 10 mg/kg, po after 30 mins; assay type: functional; set-up: scale not given: the % may be the effect or the level left
Outline: (§1)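 Rats, six per group, were dosed orally (10 or 20 mg/kg, suspension in 1% carboxymethyl cellulose) before carrageenan paw injection. Paw volume was read by mercury-displacement plethysmography just before and 30 min, 1, 2 and 3 h after carrageenan. %inhibition = 100[1 − (a − x)/(b − y)], with the test group's pre/post volumes set against the vehicle control group's. Reported as mean ± SEM (n = 6) with ANOVA.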

Mus musculus [3] = assay: Analgesic activity in Wister albino mice at 10 mg/kg, po after 3 hrs by tail-flick test
Rattus norvegicus [4] = assay: Antiinflammatory activity in rat assessed as inhibition of carrageenan-induced paw oedema at 10 mg/kg, po after 2 hrs; assay type: functional; set-up: scale not given: the % may be the effect or the level left
Outline: as §1

Rattus norvegicus [5] = assay: Antiinflammatory activity in rat assessed as inhibition of carrageenan-induced paw oedema at 10 mg/kg, po after 3 hrs; assay type: functional; set-up: scale not given: the % may be the effect or the level left
Outline: as §1

Mus musculus [6] = assay: Analgesic activity in Wister albino mouse at 20 mg/kg, po after 1 hr by tail-flick test
Rattus norvegicus [7] = assay: Antiinflammatory activity in rat assessed as inhibition of carrageenan-induced paw oedema at 20 mg/kg, po after 2 hrs; assay type: functional; set-up: scale not given: the % may be the effect or the level left
Outline: as §1

Mus musculus [8] = assay: Analgesic activity in Wister albino mice at 10 mg/kg, po after 30 mins by tail-flick test
Mus musculus [9] = assay: Analgesic activity in Wister albino mice at 20 mg/kg, po after 30 mins by tail-flick test
Rattus norvegicus [10] = assay: Toxicity in Wistar albino rat assessed as ulcer index at 20 mg/kg, ip administered once daily for 3 days; assay type: organism-based; set-up: dose 20 mg/kg, route intraperitoneal; settings: in vivo, 72 h
Outline: (§2)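 Wistar albino rats of either sex (150–200 g), six per group, housed at 25 °C, 45–55% RH, 12-h light/dark cycle and acclimatized one week. Dosing was intraperitoneal as a suspension in 10% v/v Tween-80, with a vehicle-only control group. Animals were fasted 36 h, then pylorus-ligated (Shay method) on day 4 and sacrificed 4 h later for ulcer index. Values are mean ± SEM (n = 6), analysed by one-way ANOVA.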

Mus musculus [11] = assay: Analgesic activity in Wister albino mice at 20 mg/kg, po after 3 hrs by tail-flick test
Mus musculus [12] = assay: Analgesic activity in Wister albino mice at 20 mg/kg, po after 2 hrs by tail-flick test
Rattus norvegicus [13] = assay: Antiinflammatory activity in rat assessed as inhibition of carrageenan-induced paw oedema at 20 mg/kg, po after 30 mins; assay type: functional; set-up: scale not given: the % may be the effect or the level left
Outline: as §1

Rattus norvegicus [14] = assay: Antiinflammatory activity in rat assessed as inhibition of carrageenan-induced paw oedema at 20 mg/kg, po after 3 hrs; assay type: functional; set-up: scale not given: the % may be the effect or the level left
Outline: as §1

Rattus norvegicus [15] = assay: Antiinflammatory activity in rat assessed as inhibition of carrageenan-induced paw oedema at 10 mg/kg, po after 1 hr; assay type: functional; set-up: scale not given: the % may be the effect or the level left
Outline: as §1

Rattus norvegicus [16] = assay: Antiinflammatory activity in rat assessed as inhibition of carrageenan-induced paw oedema at 20 mg/kg, po after 1 hr; assay type: functional; set-up: scale not given: the % may be the effect or the level left
Outline: as §1

Mus musculus [17] = assay: Analgesic activity in Wister albino mice at 10 mg/kg, po after 2 hrs by tail-flick test
Rattus norvegicus [18] = assay: Toxicity in Wistar albino rat assessed as ulcer index at 200 mg/kg, ip administered once daily for 3 days; assay type: organism-based; set-up: dose 200 mg/kg, route intraperitoneal; settings: in vivo, 72 h
Outline: as §2

SMILES	Activity (Mus musculus [1]) [%]	Activity (Rattus norvegicus [2]) [%]	Activity (Mus musculus [3]) [%]	Activity (Rattus norvegicus [4]) [%]	Activity (Rattus norvegicus [5]) [%]	Activity (Mus musculus [6]) [%]	Activity (Rattus norvegicus [7]) [%]	Activity (Mus musculus [8]) [%]	Activity (Mus musculus [9]) [%]	UI (Rattus norvegicus [10])	Activity (Mus musculus [11]) [%]	Activity (Mus musculus [12]) [%]	Activity (Rattus norvegicus [13]) [%]	Activity (Rattus norvegicus [14]) [%]	Activity (Rattus norvegicus [15]) [%]	Activity (Rattus norvegicus [16]) [%]	Activity (Mus musculus [17]) [%]	UI (Rattus norvegicus [18])
N#Cc1c(N)nc2[nH]c(=S)[nH]c(=O)c2c1-c1ccc(N2CCCCC2)cc1	51	35	39	45	29	64	51	46	63	0.58	47	69	45	36	37	49	55	
CC(=O)Oc1ccccc1C(=O)O [ASPIRIN]																		1.73
